From ChEMBL document CHEMBL4325869, “1,2,3,4-Tetrahydroisoquinoline/2H-chromen-2-one conjugates as nanomolar P-glycoprotein inhibitors: Molecular determinants for affinity and selectivity over multidrug resistance associated protein 1” (Eur J Med Chem, 2019)

Legend:
[1] = target: T1, ATP-dependent translocase ABCB1 (Homo sapiens, UniProt P08183); assay: Inhibition of MDR1 (unknown origin) expressed in MDCK cells assessed as reduction in calcein-AM efflux preincubated for 30 mins followed by calcein-AM addition measured after 30 mins by spectrofluorimetric method; format: cell-based
[2] = target: T1, ATP-dependent translocase ABCB1; assay: Inhibition of MDR1 (unknown origin) expressed in MDCK cells assessed as potentiation of doxorubicin-induced cytotoxicity preincubated for 24 hrs followed by doxorubicin addition measured after 72 hrs by MTT assay; format: cell-based
Summary of the method: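 MDCK-MDR1 cells were seeded at 10,000/well, and compound was added at 0.1, 1 and 10 µM on day 2. On day 3 the medium was replaced with compound plus 10 µM doxorubicin. The 72 h run ended with MTT (0.5 mg/mL, 3 h, 37 °C) and DMSO solubilization, read at 570/630 nm. Growth is % of drug-free control, compared against doxorubicin alone by one-way ANOVA with Bonferroni post-hoc.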

[3] = tested on: MDCK; assay: Cytotoxicity against MDCK cells expressing MDR1 assessed as reduction in cell viability at 10 uM after 72 hrs by MTT assay; format: ADME, cell-based, Canis lupus familiaris; conditions: dog
Summary of the method: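 MDCK-MDR1 cells (DMEM high glucose, 10% FBS, 37 °C, 5% CO2) were seeded at 10,000/well. Compound was added at 0.1, 1 and 10 µM the next day. On day 3 the medium was replaced with compound alone, and the 72 h run ended with MTT (0.5 mg/mL, 3 h, 37 °C). Formazan was dissolved in DMSO and read at 570/630 nm. Viability is % of untreated control with solvent controls, from 2-3 independent experiments in triplicate.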

T1 sequence (P08183 whole entry): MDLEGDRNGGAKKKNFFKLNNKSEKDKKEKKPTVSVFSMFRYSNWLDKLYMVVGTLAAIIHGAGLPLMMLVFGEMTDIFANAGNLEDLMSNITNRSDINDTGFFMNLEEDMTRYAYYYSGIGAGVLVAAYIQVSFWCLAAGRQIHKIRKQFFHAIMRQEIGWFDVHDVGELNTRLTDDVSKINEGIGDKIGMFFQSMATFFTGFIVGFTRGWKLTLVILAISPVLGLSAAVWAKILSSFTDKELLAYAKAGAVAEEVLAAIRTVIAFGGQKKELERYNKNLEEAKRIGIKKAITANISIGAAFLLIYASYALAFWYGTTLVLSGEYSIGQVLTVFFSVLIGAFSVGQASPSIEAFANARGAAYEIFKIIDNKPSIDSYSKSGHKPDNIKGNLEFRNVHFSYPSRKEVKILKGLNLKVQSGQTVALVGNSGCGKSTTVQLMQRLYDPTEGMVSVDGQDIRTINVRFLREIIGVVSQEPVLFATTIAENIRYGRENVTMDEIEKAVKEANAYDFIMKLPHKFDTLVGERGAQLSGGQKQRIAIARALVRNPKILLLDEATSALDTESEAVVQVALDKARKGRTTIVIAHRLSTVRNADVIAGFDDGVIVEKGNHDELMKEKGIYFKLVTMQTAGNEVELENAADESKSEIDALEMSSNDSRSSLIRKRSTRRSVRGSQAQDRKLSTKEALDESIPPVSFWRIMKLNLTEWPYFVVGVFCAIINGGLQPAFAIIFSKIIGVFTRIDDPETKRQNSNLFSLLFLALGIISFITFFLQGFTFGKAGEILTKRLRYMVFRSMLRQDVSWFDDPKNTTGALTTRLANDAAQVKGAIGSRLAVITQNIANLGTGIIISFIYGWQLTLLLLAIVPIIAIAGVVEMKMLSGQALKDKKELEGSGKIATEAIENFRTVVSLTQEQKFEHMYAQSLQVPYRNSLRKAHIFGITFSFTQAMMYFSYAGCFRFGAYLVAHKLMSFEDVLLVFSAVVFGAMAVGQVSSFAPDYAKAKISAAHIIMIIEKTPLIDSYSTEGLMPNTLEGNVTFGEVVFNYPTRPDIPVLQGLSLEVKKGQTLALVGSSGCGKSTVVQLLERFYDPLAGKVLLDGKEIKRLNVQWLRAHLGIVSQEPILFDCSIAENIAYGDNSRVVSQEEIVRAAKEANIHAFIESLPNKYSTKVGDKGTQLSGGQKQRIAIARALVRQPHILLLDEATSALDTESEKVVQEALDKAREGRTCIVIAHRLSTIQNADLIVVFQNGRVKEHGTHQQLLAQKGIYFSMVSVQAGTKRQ

| Structure (SMILES) | IC50 [1] | inhibition (INH) [2] | Activity [3] |
| --- | --- | --- | --- |
| COc1cc2c(cc1OC)CN(C/C=C/COc1ccc3c(C)c(C)c(=O)oc3c1)CC2 | 1000 nM | – | – |
| COc1cc2c(cc1OC)CN(CCCCOc1ccc3c(C)c(Cl)c(=O)oc3c1)CC2 | 560 nM | – | – |
| Cc1c(C)c2ccc(OCCCCN3CCc4ccccc4C3)cc2oc1=O | 910 nM | – | – |
| COc1cc2c(cc1OC)CN(CCCCCOc1ccc3c(C)c(-c4ccccc4)c(=O)oc3c1)CC2 | 220 nM | Dose-dependent effect | Non-Toxic |
| COc1cc2c(cc1OC)CN(CCCCCOc1ccc3c(C)c(C)c(=O)oc3c1)CC2 | 70 nM | Dose-dependent effect | Non-Toxic |
| COc1cc2c(cc1OC)CN(Cc1cccc(COc3ccc4ccc(=O)oc4c3)c1)CC2 | 770 nM | – | – |
| Cc1c(C)c2ccc(OCCN3CCc4ccccc4C3)cc2oc1=O | 15000 nM | – | – |
| COc1cc2c(cc1OC)CN(CCCCOc1ccc3cc(-c4ccccc4)c(=O)oc3c1)CC2 | 410 nM | – | – |
| COc1cc2c(cc1OC)CN(CC/C=C1\CCCc3c(OC)cccc31)CC2 | 1200 nM | – | – |
| COc1cc2c(cc1OC)CN(CCCCCCOc1ccc3c(C)c(C)c(=O)oc3c1)CC2 | 220 nM | – | – |
| COc1cc2c(cc1OC)CN(CCCCOc1ccc3c(C)c(C)c(=O)oc3c1)CC2 | 150 nM | – | – |
| COc1cc2c(cc1OC)CN(CCc1ccc(COc3ccc4c(C)c(C)c(=O)oc4c3)cc1)CC2 | 190 nM | Dose-dependent effect | Non-Toxic |
| COc1cc2c(cc1OC)CN(Cc1cccc(COc3ccc4c(C)c(C)c(=O)oc4c3)c1)CC2 | 160 nM | – | – |
| COc1cc2c(cc1OC)CN(CCCCCOc1ccc3c(C)c(Br)c(=O)oc3c1)CC2 | 280 nM | Dose-dependent effect | Non-Toxic |
| COc1cc2c(cc1OC)CN(CCCCCOc1ccc3c(C)c(Cl)c(=O)oc3c1)CC2 | 460 nM | – | – |

Further molecules by falling IC50 [1], results first:

| IC50 [1] | Structure (SMILES) | inhibition (INH) [2] | Activity [3] |
| --- | --- | --- | --- |
| 2700 nM | Cc1c(C)c2ccc(OCCCN3CCc4ccccc4C3)cc2oc1=O | – | – |
| 550 nM | Cc1c(C)c2ccc(OCCCCCN3CCc4ccccc4C3)cc2oc1=O | Dose-dependent effect | Non-Toxic |
| 390 nM | COc1cc2c(cc1OC)CN(CCCCCOc1ccc3cc(-c4ccccc4)c(=O)oc3c1)CC2 | Dose-dependent effect | Non-Toxic |
| 380 nM | COc1cc2c(cc1OC)CN(CCOc1ccc3c(C)c(C)c(=O)oc3c1)CC2 | – | – |
| 330 nM | COc1cc2c(cc1OC)CN(CCCCCOc1ccc3c(c1)oc(=O)c1ccccc13)CC2 | – | – |
| 190 nM | COc1cc2c(cc1OC)CN(Cc1ccc(COc3ccc4c(C)c(C)c(=O)oc4c3)cc1)CC2 | – | – |
| 190 nM | COc1cc2c(cc1OC)CN(CCCOc1ccc3c(C)c(C)c(=O)oc3c1)CC2 | – | – |
| 160 nM | COc1cc2c(cc1OC)CN(Cc1ccccc1COc1ccc3c(C)c(C)c(=O)oc3c1)CC2 | – | – |
